Calls of active or inactive are those of the source. The calls are words filed in the database; no cut-off is given here.
How the values were obtained:
HEK293 = test: Cytotoxicity against transformed human HEK293 cells after 24 to 48 hrs by MTT assay; format: functional, cell-based
M14 [1] = test: Cytotoxicity against human M14 cells after 24 to 48 hrs by MTT assay; format: functional, cell-based
U-937 = test: Cytotoxicity against human U937 cells after 24 to 48 hrs by MTT assay; format: functional, cell-based
M14 [2] = test: Increase in p53 expression in human M14 cells at 3 uM after 24 to 48 hrs by Western blot; format: functional, cell-based
Outline: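 M14 cells (1 × 10⁶ per flask), treated for 24 and 48 h. Lysed in ice-cold 50 mM Tris, 150 mM NaCl, 10 mM EDTA, 1% Triton with protease inhibitors. Equal protein run on 8-12% SDS-PAGE and blotted to nitrocellulose. Cytoplasmic p53 probed overnight at 4 °C, detected by HRP secondary and ECL, with tubulin as loading reprobe.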

M14 [3] = test: Induction of apoptosis in human M14 cells assessed as caspase-3 activation at 0.1 to 0.3 uM after 16 hrs by Western blot; format: functional, cell-based
Outline: (§1)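 M14 cells (1 × 10⁶ per flask) exposed 16 and 24 h, then lysed in ice-cold Triton lysis buffer with protease inhibitors. Equal protein run on 8-12% SDS-PAGE and blotted to nitrocellulose. Probed overnight at 4 °C for cleaved active caspase-3 subunits or PARP cleavage (85 kDa fragment), with HRP secondary and ECL read-out. Tubulin reprobe.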

M14 [4] = test: Increase in p53 expression in human M14 cells at 0.3 uM after 24 to 48 hrs by Western blot; format: functional, cell-based
Outline: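 M14 cells (1 × 10⁶ per flask) treated 24 and 48 h alongside untreated controls. Lysed in ice-cold Tris/NaCl/EDTA/1% Triton buffer with protease inhibitors. Equal protein run on 8-12% SDS-PAGE and blotted to nitrocellulose. Blocked in milk/Tween-TBS, anti-p53 overnight at 4 °C, HRP secondary, ECL detection. Cytoplasmic p53 read, with tubulin as reprobe.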

M14 [5] = test: Induction of cell morphology impairment in human M14 cells at cytotoxic IC50 concentration by phase contrast microscopy; format: functional, cell-based
Outline: (§2)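 Logarithmically growing M14 cells plated at 10⁵ cells/mL, with compound added after 24 h and vehicle controls alongside. Followed by inverted phase-contrast time-lapse microscopy at 37 °C under 5% CO₂, images taken hourly for up to 72 h. Rounding, blebbing and detachment scored at 10, 24 and 48 h.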

M14 [6] = test: Induction of cell morphology impairment in human M14 cells assessed as emergence of round and damaged cells at cytotoxic IC50 concentration after 10 hrs by phase contrast microscopy; format: functional, cell-based; outline: as §2
M14 [7] = test: Effect on cell cycle progression in human M14 cells at 1 uM after 24 hrs by flow cytometry; format: functional, cell-based
Outline: (§3)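 M14 cells at 2,5 × 10⁵ cells/mL in 12-well plates, treated 24 h (vehicle controls run alongside). Cells were trypsinised, washed in PBS and stained with propidium iodide in 0.1% sodium citrate/0.1% Triton X-100 at 4 °C for 30 min in the dark. FACScan analysis gave the percentage of cells in G0/G1, S and G2/M. Hypodiploid nuclei were scored as apoptotic.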

M14 [8] = test: Induction of cell morphology impairment in human M14 cells assessed as cell detachment at cytotoxic IC50 concentration after 48 hrs by phase contrast microscopy
M14 [9] = test: Effect on cell cycle progression in human M14 cells at 0.3 uM after 24 hrs by flow cytometry; format: functional, cell-based; outline: as §3
M14 [10] = test: Induction of apoptosis in human M14 cells assessed as PARP cleavage at 0.1 to 0.3 uM after 16 hrs by Western blot; format: functional, cell-based; outline: as §1
M14 [11] = test: Cell cycle arrest in human M14 cells assessed as accumulation at G2/M phase at 3 uM after 24 hrs by flow cytometry; format: functional, cell-based
Outline: (§4)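 Trypsinized, washed in PBS, stained in the dark at 4 °C for 30 min with 0.1% sodium citrate, 0.1% Triton X-100 and propidium iodide. Analyzed by FACScan flow cytometry. Phase distribution (G0/G1, S, G2/M) given as percentage of cells.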

M14 [12] = test: Induction of apoptosis in human M14 cells at 1 to 5 uM after 24 hrs; format: functional, cell-based
M14 [13] = test: Cell cycle arrest in human M14 cells assessed as decrease in G0/G1 phase accumulation at 3 uM after 24 hrs by flow cytometry; format: functional; parameters: scale not given: the % may be the effect or the level left; outline: as §4
M14 [14] = test: Cell cycle arrest in human M14 cells assessed as accumulation at G2 phase at 3 uM after 24 hrs by flow cytometry; format: functional; outline: as §4
M14 [15] = test: Induction of apoptosis in human M14 cells assessed as caspase-3 activation at supra cytotoxic IC50 concentration after 16 to 24 hrs by Western blot; format: functional, cell-based

Row | Compound | IC50 (HEK293) [µM] | IC50 (M14 [1]) [µM] | IC50 (U-937) [µM] | further results
1 | O=C1[C@@H]2CS[C@]3(C(=O)Nc4ccc(Br)cc43)N2C(=O)N1Cc1ccc(Cl)cc1 | 7.13 | 7.06 | 5.01 | –
2 | CN1C(=O)[C@]2(SC[C@H]3C(=O)N(Cc4ccc(Cl)cc4)C(=O)N32)c2ccccc21 | 2.11 | 2.47 | 2.91 | –
3 | O=C1[C@@H]2CS[C@]3(C(=O)N(C(=O)c4ccccc4)c4ccccc43)N2C(=O)N1Cc1ccc(Cl)cc1 | 3.5 | 3.25 | 3.12 | –
4 | O=C1[C@@H]2CS[C@]3(C(=O)Nc4ccc(Br)cc43)N2C(=O)N1Cc1ccccc1 | 8.48 | 12 | 7.58 | –
5 | CCCC(=O)N1C(=O)[C@]2(SC[C@H]3C(=O)N(Cc4cc(OC)c(OC)c(OC)c4)C(=O)N32)c2cc(C)ccc21 | 4.42 | 7.4 | 4.1 | –
6 | COc1cc(CN2C(=O)[C@@H]3CS[C@]4(C(=O)N(C(=O)c5ccc(C)cc5)c5ccc(C)cc54)N3C2=O)cc(OC)c1OC | 3.81 | 5.95 | 2.42 | –
7 | Cc1ccc2c(c1)[C@@]1(SC[C@H]3C(=O)N(Cc4ccc(Cl)cc4)C(=O)N31)C(=O)N2 | 3.88 | 6.65 | 3.31 | Activity (M14 [2]): Active
8 | Cc1ccc2c(c1)[C@@]1(SC[C@H]3C(=O)N(Cc4ccccc4)C(=O)N31)C(=O)N2 | 3.3 | 3.88 | 2.09 | –
9 | Cc1ccc2c(c1)[C@@]1(SC[C@H]3C(=O)N(C4CCC(C)(C)CC4)C(=O)N31)C(=O)N2 | 16 | 19.1 | 12.5 | –
10 | CC1(C)CCC(N2C(=O)[C@@H]3CS[C@]4(C(=O)Nc5ccc(Br)cc54)N3C2=O)CC1 | > 40 | > 40 | > 40 | –
11 | Cc1ccc(CN2C(=O)[C@@H]3CS[C@]4(C(=O)Nc5ccccc54)N3C2=O)cc1 | 4.53 | 13.3 | 5.91 | –
12 | COc1cc(CN2C(=O)[C@@H]3CS[C@]4(C(=O)Nc5ccccc54)N3C2=O)cc(OC)c1OC | 3.8 | 4.73 | 2.51 | –
13 | CN1C(=O)[C@]2(SC[C@H]3C(=O)N(Cc4ccccc4)C(=O)N32)c2ccccc21 | 3.98 | 6.37 | 2.89 | –
14 | Cc1ccc(CN2C(=O)[C@@H]3CS[C@]4(C(=O)Nc5ccc(Br)cc54)N3C2=O)cc1 | 7.61 | 10.2 | 6.23 | –
15 | O=C1[C@@H]2CS[C@]3(C(=O)N(C(=O)c4ccc(Cl)cc4)c4ccccc43)N2C(=O)N1Cc1ccc(Cl)cc1 | 5.01 | 3.37 | 2.61 | –
16 | COc1cc(CN2C(=O)[C@@H]3CS[C@]4(C(=O)N(C)c5ccccc54)N3C2=O)cc(OC)c1OC | 6.01 | 7.66 | 5.7 | –
17 | CC1(C)CCC(N2C(=O)[C@@H]3CS[C@]4(C(=O)Nc5ccccc54)N3C2=O)CC1 | 4.22 | 7.07 | 2.61 | –
18 | COc1cc(CN2C(=O)[C@@H]3CS[C@]4(C(=O)Nc5ccc(Br)cc54)N3C2=O)cc(OC)c1OC | 9.31 | 11 | 5.02 | –
19 | Cc1ccc(CN2C(=O)[C@@H]3CS[C@]4(C(=O)Nc5ccc(C)cc54)N3C2=O)cc1 | 3.01 | 3.39 | 2.77 | –
20 | Cc1ccc(CN2C(=O)[C@@H]3CS[C@]4(C(=O)N(C)c5ccccc54)N3C2=O)cc1 | 10.7 | 31.8 | 16.8 | –
21 | O=C1[C@@H]2CS[C@]3(C(=O)Nc4ccccc43)N2C(=O)N1Cc1ccc(Cl)cc1 | 0.44 | 0.53 | 0.87 | Activity (M14 [3]): Active; Activity (M14 [4]): Active; Activity (M14 [5]): Active; Activity (M14 [6]): Active; Activity (M14 [7]): inactive; Activity (M14 [8]): Active; Activity (M14 [9]): inactive; Activity (M14 [10]): Active
22 | CN1C(=O)[C@]2(SC[C@H]3C(=O)N(C4CCC(C)(C)CC4)C(=O)N32)c2ccccc21 | > 40 | > 40 | > 40 | –
23 | CCCC(=O)N1C(=O)[C@]2(SC[C@H]3C(=O)N(Cc4ccc(Cl)cc4)C(=O)N32)c2ccccc21 | 2.01 | 2.04 | 2.1 | –
24 | COc1cc(CN2C(=O)[C@@H]3CS[C@]4(C(=O)Nc5ccc(C)cc54)N3C2=O)cc(OC)c1OC | 2.04 | 2.4 | 2.06 | Activity (M14 [11]): Active; Activity (M14 [5]): Active; Activity (M14 [6]): Active; Activity (M14 [12]): inactive; Activity (M14 [8]): Active; Activity (M14 [13]): 20%; Activity (M14 [14]): 47%; Activity (M14 [15]): inactive
25 | COc1cc(CN2C(=O)[C@@H]3CS[C@]4(C(=O)N(C(=O)c5ccc(Cl)cc5)c5ccc(C)cc54)N3C2=O)cc(OC)c1OC | 4.71 | 8.14 | 3.11 | –
26 | Cc1ccc(C(=O)N2C(=O)[C@]3(SC[C@H]4C(=O)N(Cc5ccc(Cl)cc5)C(=O)N43)c3ccccc32)cc1 | 2.5 | 2.08 | 2.01 | –
27 | O=C1[C@@H]2CS[C@]3(C(=O)Nc4ccccc43)N2C(=O)N1Cc1ccccc1 | 4.8 | 10.6 | 3.9 | –
28 | COc1cc(CN2C(=O)[C@@H]3CS[C@]4(C(=O)N(C(=O)c5ccccc5)c5ccc(C)cc54)N3C2=O)cc(OC)c1OC | 4.22 | 7.84 | 4.31 | –
29 | COc1cccc2c1C(=O)c1c(O)c3c(c(O)c1C2=O)C[C@@](O)(C(=O)CO)C[C@@H]3O[C@H]1C[C@H](N)[C@H](O)[C@H](C)O1 [DOXORUBICIN] | 0.9 | 1 | 0.8 | –

From ChEMBL document CHEMBL1629533, “Identification of the spiro(oxindole-3,3'-thiazolidine)-based derivatives as potential p53 activity modulators” (J Med Chem, 2010)
